Source: ChEMBL document CHEMBL4359913, “Identification and characterization of benzo[d]oxazol-2(3H)-one derivatives as the first potent and selective small-molecule inhibitors of chromodomain protein CDYL” (Eur J Med Chem, 2019)
Active and inactive are the calls of the source.

Tests used:
[1] = biological target: T1, Chromodomain Y-like protein (Homo sapiens) (UniProt Q9Y232); experiment: Inhibition of CDYL in human SH-SY5Y cells assessed as increase in BDNF mRNA expression incubated for 24 hrs by RT-qPCR analysis; type: cell-based
T1 sequence (whole entry): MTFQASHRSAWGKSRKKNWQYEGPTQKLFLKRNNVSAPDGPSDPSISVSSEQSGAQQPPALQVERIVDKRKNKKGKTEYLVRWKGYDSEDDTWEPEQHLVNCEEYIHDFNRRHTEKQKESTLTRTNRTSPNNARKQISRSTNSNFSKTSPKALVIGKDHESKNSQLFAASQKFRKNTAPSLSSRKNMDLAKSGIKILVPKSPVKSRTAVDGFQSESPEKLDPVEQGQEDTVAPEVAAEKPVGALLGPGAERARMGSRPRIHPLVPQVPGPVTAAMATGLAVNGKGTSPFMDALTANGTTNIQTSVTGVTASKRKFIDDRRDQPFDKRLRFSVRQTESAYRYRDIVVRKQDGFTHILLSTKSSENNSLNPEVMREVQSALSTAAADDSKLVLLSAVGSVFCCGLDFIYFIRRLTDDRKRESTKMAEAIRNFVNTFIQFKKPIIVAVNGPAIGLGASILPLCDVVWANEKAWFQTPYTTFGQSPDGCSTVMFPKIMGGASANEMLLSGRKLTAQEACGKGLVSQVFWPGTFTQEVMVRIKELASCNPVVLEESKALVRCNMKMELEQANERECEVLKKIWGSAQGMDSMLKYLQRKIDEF
How it was run: (§1)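 SH-SY5Y or HEK-293T cells grown in DMEM with 10% FBS and treated with compound for 24 h. mRNA quantified by SYBR green RT-qPCR after DNase treatment, 2^-ΔΔCt method with GAPDH as reference, relative to DMSO. Mean ± S.E.M. of triplicate experiments, Student's t-test.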

[2] = biological target: T1, Chromodomain Y-like protein (Homo sapiens); experiment: Inhibition of CDYL in human HEK293T cells assessed as increase in BDNF mRNA expression at 50 to 200 uM incubated for 24 hrs by RT-qPCR analysis; type: cell-based; how it was run: as §1
[3] = biological target: T1, Chromodomain Y-like protein (Homo sapiens); experiment: Inhibition of CDYL in human HEK293T cells assessed as increase in VGF mRNA expression at 50 to 200 uM incubated for 24 hrs by RT-qPCR analysis; type: cell-based; how it was run: as §1
[4] = biological target: T1, Chromodomain Y-like protein (Homo sapiens); experiment: Binding affinity to CDYL in human SH-SY5Y cells assessed as increase in protein thermal stability at 150 uM incubated for 10 mins at room temperature followed by exposure to 40 to 67 degC for 4 mins followed by cooling for 3 mins at room temperature by CETSA; type: cell-based
How it was run: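 SH-SY5Y cells freeze-thawed three times in liquid nitrogen, lysate diluted with PBS, given 150 µM compound or DMSO for 10 min at room temperature. Aliquots heated at 40–67 °C for 4 min, cooled 3 min, spun at 13,000 g for 10 min at 4 °C. CDYL in the supernatant read by SDS-PAGE and Western blot, bands quantified by densitometry.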

[5] = test system: SH-SY5Y; experiment: Effect on CDYL recruitment onto HOXA3 promoter site in human SH-SY5Y cells at 150 uM incubated for 24 hrs by ChIP-qPCR analysis; type: functional, cell-based
How it was run: (§2)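 About 1×10^7 SH-SY5Y cells given 150 µM compound or DMSO for 24 h, fixed in 1% formaldehyde for 10 min. Chromatin immunoprecipitated overnight-style (12 h, 4 °C) with CDYL or H3K27me3 antibody, captured on Protein A/G beads, washed, decrosslinked at 65 °C. Promoter DNA quantified by qPCR, mean ± S.E.M. of triplicate experiments, Student's t-test.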

[6] = biological target: T1, Chromodomain Y-like protein (Homo sapiens); experiment: Inhibition of CDYL in human SH-SY5Y cells assessed as decrease in enrichment of H3K27me3 at MYT1 promoter site at 150 uM incubated for 24 hrs by ChIP-qPCR analysis; type: cell-based; how it was run: as §2
[7] = biological target: T1, Chromodomain Y-like protein (Homo sapiens); experiment: Inhibition of CDYL in human SH-SY5Y cells assessed as decrease in enrichment of H3K27me3 at BDNF promoter site at 150 uM incubated for 24 hrs by ChIP-qPCR analysis; type: cell-based; how it was run: as §2
[8] = test system: SH-SY5Y; experiment: Effect on enrichment of H3K27me3 at HOXA3 promoter site in human SH-SY5Y cells at 150 uM incubated for 24 hrs by ChIP-qPCR analysis; type: functional, cell-based; how it was run: as §2
[9] = biological target: T2, Chromodomain Y-like protein (Mus musculus) (UniProt Q9WTK2); experiment: Inhibition of CDYL in C57BL/6 mouse cortical neurons as increase in MYT1 mRNA expression at 150 uM incubated for 24 hrs by RT-qPCR analysis
T2 sequence (whole entry): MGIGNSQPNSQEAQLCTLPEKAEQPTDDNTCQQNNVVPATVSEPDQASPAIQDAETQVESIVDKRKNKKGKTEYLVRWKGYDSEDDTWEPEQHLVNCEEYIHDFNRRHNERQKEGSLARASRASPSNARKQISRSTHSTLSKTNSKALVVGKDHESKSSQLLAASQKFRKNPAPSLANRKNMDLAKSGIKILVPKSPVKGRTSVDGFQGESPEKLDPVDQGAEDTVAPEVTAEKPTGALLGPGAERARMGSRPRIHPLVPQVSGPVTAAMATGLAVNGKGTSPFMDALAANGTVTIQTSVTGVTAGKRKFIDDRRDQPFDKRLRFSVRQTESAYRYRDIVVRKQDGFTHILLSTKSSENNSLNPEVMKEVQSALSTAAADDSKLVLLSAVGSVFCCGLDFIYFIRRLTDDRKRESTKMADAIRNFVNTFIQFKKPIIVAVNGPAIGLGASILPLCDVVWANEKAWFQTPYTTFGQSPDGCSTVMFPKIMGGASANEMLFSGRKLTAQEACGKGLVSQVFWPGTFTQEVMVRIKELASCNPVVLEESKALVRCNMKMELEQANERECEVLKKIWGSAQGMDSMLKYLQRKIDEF
How it was run: (§3)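 Mouse cortical or hippocampal neurons, dissociated with trypsin and kept in Neurobasal/B27, treated with 150 µM compound for 24 h. mRNA measured by SYBR green RT-qPCR with the 2^-ΔΔCt method, GAPDH as reference, relative to DMSO. Mean ± S.E.M. of triplicate experiments, Student's t-test.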

[10] = biological target: T2, Chromodomain Y-like protein (Mus musculus); experiment: Inhibition of CDYL in C57BL/6 mouse cortical neurons as increase in VGF mRNA expression at 150 uM incubated for 24 hrs by RT-qPCR analysis; how it was run: as §3
[11] = biological target: T2, Chromodomain Y-like protein (Mus musculus); experiment: Inhibition of CDYL in C57BL/6 mouse cortical neurons assessed as induction of dendritic branching at 150 uM incubated for 24 hrs by DAPI staining confocal microscopic method
How it was run: (§4)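 Mouse hippocampal or cortical neurons on poly-D-lysine given 150 µM compound or DMSO at DIV 5 for 24 h, then fixed in 4% PFA. Stained for MAP2 with DAPI nuclei and imaged by confocal microscopy. Dendrite crossings counted by Sholl analysis at 10 µm intervals. Mean ± S.E.M. of triplicates, Student's t-test.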

[12] = biological target: T2, Chromodomain Y-like protein (Mus musculus); experiment: Inhibition of CDYL in C57BL/6 mouse hippocampal neurons assessed as induction of dendritic branching at 150 uM incubated for 24 hrs by DAPI staining confocal microscopic method; how it was run: as §4

O=C(Cn1c(=O)oc2ccccc21)N1CCC(N2CCCC2)CC1
inactive: Activity [5] | Activity [8]
active: Activity [1] Dose-dependent effect | Activity [2] | Activity [3] | Activity [4] | inhibition [6] | inhibition [7] | Activity [9] | Activity [10] | Activity [11] | Activity [12]
